According to the RNAGym collection of RNA variant scans (doi:10.1126/science.aae0568):
Variants at the floor of the assay were thinned out.

B1: tRNA (parent)
chain: GUUCCGUUGGCGUAAUGGUAACGCGUCUCCCUCCUAAGGAGAAGACUGCGGGUUCGAGUCCCGUACGGAACG

Variants of: B1
Assay: yeast fitness relative to wild type (ratio to wild type); higher = fitter; tRNA-Arg(CCU), competitive growth, 37 C, YPD
Method in brief: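 A pool of Saccharomyces cerevisiae strains, each with a tRNA-Arg(CCU) gene variant at the native genomic locus, was competed in YPD at 37°C for 24 hours across six parallel replicates. The variants had been chemically synthesised at a 3% per-site mutation rate over 69 sites, and gene amplicons before and after competition were read by 100-nucleotide paired-end sequencing. Darwinian fitness relative to wild type rested on changes in genotype frequencies. Genotypes required ≥ 100 starting reads, and estimates < 0.5 were set to 0.5.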

Variant | yeast fitness
GUUCGGUUGGCGUAGAGGUGACGCGUCACACUACUUAGGAGAAGACUGCGGGUUCGAGUCCCGUACGGUACG | ≤ 0.5
GUUCGGUUGGCGUAGAGGUGACGCGUCACACUACUUAGGAGAAGACUGCGGGUUCGAGUCCCGUACGGAUCG | ≤ 0.5
GUUCGGUUGGCGUAUUGGUAACGCGUCUCAAUCCUAAGGAGAAGACUGUGGGUUCGAGUCCCGUAGGGAACG | ≤ 0.5
GUUCGGUUGGCGUAAUGGUACCGCGUCUCCCUCCUAAGGAGAAGGCUGCGGGUUCGAGUCCCGUACGGAACG | 0.512
GUUCGGUUGGCGUAAUGGUCACGUGUCUCCCUCCUAAGGAGAAGACUGCGGGUUCGAGUCCCGUACGAAACG | ≤ 0.5
GUUCGGUUGGCGUAAUGGUUGGGCGUCUCCCUCCAAAGGAGAAAACUGCGGGUUUGAGUGCCGAACAGAACG | 0.649
GUUCGGUUGGCGUAGUGGUAACGCGUCUCCCUCCUGAGGAGAAGCCUGCUGGUUCGAGUCCCGUACGGAACG | ≤ 0.5
GUUCGGUUGGCGUAAUGGUGACGCGUCUCCCUCCUCAGGAGAAGACUGCGGGUUCGAGUCCCGUACGGAACG | 0.52
GUUCGGUUGGCGUAAUGGUGACGCGUCUCACUCGUAAGGAGAAGACUGCGGGUUCGAGUCCCGUACGGAACG | ≤ 0.5
GUUCGGUUGGCGUAGUGGUAACGCGUCCCUCUCCUAAGGAGAAGACUGCGGGUUCGAGUCCCGUACGGUACG | ≤ 0.5
GUUCGGUUGGCGUAAUGGUGACGCGUCUCCCUCCUAAGGGGAAAAGUGCGGGUUCGAGUCCCGUCCGGAACG | ≤ 0.5
GUUCGGUUGGCGUAAUGGUGACGCGUCUCCCUCCUAAGGAGAAGACUGCGGGUUCGAGUCCCGUACGGAACG | 0.965
GUUCGGUUGGCGUAAUGGUCACGCGUCUCCGUCCUAUGGAGAAGACUGCGGGUUCGAGUCCCGUACGGAACG | 0.617
GUUCGGUUGGCGUAAUGGUGACGCGUCUCCCUCCUCAGGAGAAGACUGCGGGUUCGAGUCCCAUACGGAACG | ≤ 0.5
GUUCGGUUGGCGUAAUGGUCACGCGUAUCCCUCCUAAGAAGAAGACUGCGGGUUCGAGUCGCGUACGGAACG | ≤ 0.5
GUUCGGUUGGCGUAAUGGUCACGCGUCCACCUCCUUAGGUGAAGACUGGGGGUUCGAGUCCCGUACGGAACG | ≤ 0.5
GUUCGGUUGGCGUAAUGGUGAGGCGUCUGCCUCCUAAGGAGAAGACUGCGGGUUCGAGUCCCCUACGGAACG | ≤ 0.5
GUUCGGUUGGCGUAAUGGUGAGGCGUCUGCCUCCUAAGGAGAAGACUGCGGGUUCGAGUCCCAUACGGAACG | ≤ 0.5
GUUCGGUUGGCGUAAUGGUGACGCGUCUCCCUCCUCAGGAGAAGACUGCAAGUUCGAGUCCCGUACGGCACG | ≤ 0.5

Variant | yeast fitness
GUUCGGUUGGCGUAGAGGUGACGCGUCACACUACUUAGGAGAAGACUGCGGGUUCGAGUCCCGUUCGGCACG | ≤ 0.5
GUUCGGUUGGCGUAUUGGUAACGCGUCUCCCUCCUAAGGUGAAGACUGCGGGUUCGAGUCCCGUACCGAACG | ≤ 0.5
GUUCGGUUGGCGUAGUGGUAACGCGUCUCCCUCCUGAGGAGAGGACUGCGGGUUCAAGUCCCGUACGGAACG | ≤ 0.5
GUUCGGUUGGCGUAGUGGUAACGCGUCUCCCUCCUAAGGAGCAGACUGCGGGUUCGAGUCCCGUACGGAACG | 0.544
GUUCGGUUGGCGUAGUGGUAACGCGUCUCCCUCCUAAGGAGAAGACUGCGGGUUCGAGUCCCGUAUGGAACG | ≤ 0.5
GUUCGGUUGGCGUAAUGGUGACGCGUCUCCCUCCUAAGGAGAAGACUGCGGGAUCGAGUCCCGUACAGAACG | ≤ 0.5
GUUCGGUUGGCGUAAUGGUGAGGCGUCUGCCUCCUAAGGAGAAGACUGCGGGUUCGAGUCCCGUACGGAACG | ≤ 0.5
GUUCGGUUGGCGUAGAGGUGACGCGUCACACUACUUAGGAGAAGACUGCGGGUUCGAGUCCCGUACGGAACG | 0.553
GUUCGGUUGGCGUAGUGGUAACGCGUGUCACUCCUAAGGAGAAGACUGCGGGUUCGAGUCCCGUACGGAACG | ≤ 0.5
GUUCGGUUGGCGUAUUGGUAACGCGUCUCCCUCCUAAGGAGAAGACUGCGGGUUCGAAUCCCGUACAGAACG | 0.626
GUUCGGUUGGCGUAAUGGUUACGCGUCUCCGUCCUAAGGAGAAGACUGCGGGUUCGAGUCCCGUACGGAACG | ≤ 0.5
GUUCGGUUGGCGUAAUGGUACCGCGUCUCCCUCCUAAGGAGAAGUUUGCGGGUUCGAGUCCCGUACGGAACG | ≤ 0.5
GUUCGGUUGGCGUACUGGUAACGCGUCACCCUCCUAAGGACAAGACUGCGGGUUCGAGUCCCGGACGGAACG | ≤ 0.5
GUUCGGUUGGCGUAAUGGUUACGCGUCUCCCUCCUAAGGACAAGACUGCGGGUUCGAGUCCCGUACGGAACG | ≤ 0.5
GUUCGGUUGGCGUAAUGGUCACGCGUCUCCAUCCUAAGGAGAAGACUGCGGGUUCGAGUCCCGUACGGAACG | 0.55
GUUCGGUUGGCGUAAUGGUACCGUGUCUCCCUUCUAAGGAGAAGACUGCGGGUUCGAGUCCCGUACGGAACG | ≤ 0.5
GUUCGGUUGGCGUAGUGGUAACGGGUCUCCCACGUAAGGAGAAGACUGCGGGUUCGAGUCCCGUAUGGAACG | ≤ 0.5
GUUCGGUUGGCGUAGUGGUAACGCGUCACCCUCCUAAGGAGAAGACUGCGGGUUCGCGUCCCGUAGGGAACG | ≤ 0.5
GUUCGGUUGGCGUAAUGGUACCGCGUCUCCCUCCUAAGGAGAAGACUGCGGGUUCGAGUCCCGUACGGCACG | ≤ 0.5
